Measurements from ChEMBL document CHEMBL3588778, “Synthesis and biological evaluation of spirocyclic antagonists of CCR2 (chemokine CC receptor subtype 2)” (Bioorg Med Chem, 2015).

Legend:
[1] = target: T1, C-C chemokine receptor type 2 (Homo sapiens, UniProt P41597); experiment: Displacement of [125I]-CCL2 from human CCR2 expressed in U2OS cells at 1 uM incubated for 150 mins by scintillation spectrometry; assay type: cell-based
Method in brief: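 Membranes (15 µg protein) from U2OS cells stably expressing human CCR2 were incubated with 0.1 nM 125I-CCL2 for 150 min at 37 C. Buffer was 50 mM Tris-HCl pH 7.4 with 5 mM MgCl2 and 0.1% CHAPS. Test compound was 1 µM and nonspecific binding was defined with 10 µM INCB3344. Bound ligand was separated by filtration on PEI-coated GF/B filters and counted by scintillation. Result given as % displacement.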
Target sequence in this assay (P41597 whole entry, looked up): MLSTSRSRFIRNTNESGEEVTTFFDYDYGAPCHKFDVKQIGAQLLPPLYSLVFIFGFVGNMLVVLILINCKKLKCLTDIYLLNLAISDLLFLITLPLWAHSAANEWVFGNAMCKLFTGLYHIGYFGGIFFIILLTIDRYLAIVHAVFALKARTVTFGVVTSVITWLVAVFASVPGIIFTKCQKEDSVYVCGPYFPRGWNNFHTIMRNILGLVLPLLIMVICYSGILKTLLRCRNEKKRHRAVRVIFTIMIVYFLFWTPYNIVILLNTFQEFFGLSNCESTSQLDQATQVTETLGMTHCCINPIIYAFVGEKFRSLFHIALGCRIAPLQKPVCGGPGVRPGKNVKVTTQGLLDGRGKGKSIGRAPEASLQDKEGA

[2] = target: T1, C-C chemokine receptor type 2; experiment: Antagonist activity against human CCR2B expressed in Chem-1 cells assessed as inhibition of human CCL2-induced intracellular calcium flux incubated for 10 mins by Fluo-4 AM dye based intracellular calcium flux assay; assay type: functional, cell-based
Target sequence in this assay (P41597 whole entry): as the sequence (P41597 whole entry, looked up) above

[3] = target: C-C chemokine receptor type 2 (Mus musculus, UniProt P51683); experiment: Antagonist activity against mouse CCR2B expressed in human U2OS cells co-expressing beta-arrestin assessed as inhibition of mouse CCL2-induced beta-arrestin recruitment pre-incubated for 10 mins before mouse CCL2 stimulation for 90 mins by luminescence based assay; assay type: cell-based
[4] = target: T1, C-C chemokine receptor type 2; experiment: Displacement of [125I]-CCL2 from human CCR2 expressed in U2OS cells incubated for 150 mins by scintillation spectrometry; assay type: cell-based
Target sequence in this assay (P41597 whole entry): as the sequence (P41597 whole entry, looked up) above

Sequence of C-C chemokine receptor type 2 (Mus musculus, UniProt P51683) (P51683 whole entry): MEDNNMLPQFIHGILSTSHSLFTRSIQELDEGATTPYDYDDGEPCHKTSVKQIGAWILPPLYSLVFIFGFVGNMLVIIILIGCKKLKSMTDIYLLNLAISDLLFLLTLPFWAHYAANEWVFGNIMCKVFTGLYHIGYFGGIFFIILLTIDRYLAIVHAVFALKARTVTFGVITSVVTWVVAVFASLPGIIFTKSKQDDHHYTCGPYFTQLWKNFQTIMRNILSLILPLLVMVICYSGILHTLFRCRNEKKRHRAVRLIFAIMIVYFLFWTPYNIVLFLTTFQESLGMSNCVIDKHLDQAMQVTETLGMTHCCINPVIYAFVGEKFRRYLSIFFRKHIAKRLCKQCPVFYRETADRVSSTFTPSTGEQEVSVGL

Compound	inhibition [1] [%]	IC50 [2] [µM]	IC50 [3] [µM]	Ki [4] [µM]
O=C(CCCN1CCC2(CC1)OCCc1ccccc12)NCc1cc(C(F)(F)F)cc(C(F)(F)F)c1	10	0.684	24	
O=C(NCc1cc(F)cc(C(F)(F)F)c1)C(CCN1CCC2(CC1)OCCc1ccccc12)c1ccc(F)cc1 (stereo not given)	7	0.173	3.63	
COc1ccc2c(c1)CCOC21CCN(CCC(C(=O)NCc2cc(C(F)(F)F)cc(C(F)(F)F)c2)c2ccc(F)cc2)CC1 (stereo not given)		0.163	4.16	
COc1ccc2c(c1)CCOC21CCN(CCCC(=O)NCc2cc(C(F)(F)F)cc(C(F)(F)F)c2)CC1	1	1.24	18	
O=C(NCc1cc(C(F)(F)F)cc(C(F)(F)F)c1)C(CCN1CCC2(CC1)OCCc1ccccc12)c1ccc(F)cc1 (stereo not given)	25	0.089	11.2	
COc1ccc2c(c1)CCOC21CCN(CCCC(=O)NCc2cc(F)cc(C(F)(F)F)c2)CC1	-1	0.318	> 30	
O=C(CCCN1CCC2(CC1)OCCc1ccccc12)NCc1cc(F)cc(C(F)(F)F)c1	4	0.18	> 30	
COc1ccc2c(c1)CCOC21CCN(CCC(C(=O)NCc2cc(F)cc(C(F)(F)F)c2)c2ccc(F)cc2)CC1 (stereo not given)	-7	0.353	4.63	
CC1Cc2ccccc2C2(CCN(CCCC(=O)NCc3cc(F)cc(C(F)(F)F)c3)CC2)O1 (stereo not given)	-10	12	> 30	
O=C(NCc1cc(C(F)(F)F)cc(C(F)(F)F)c1)C(CCN1CCC2(CC1)OCCc1ccccc12)C1CC1 (stereo not given)		0.017	3.3	
O=C(NCc1cc(F)cc(C(F)(F)F)c1)C(CCN1CCC2(CC1)OCCc1cc(O)ccc12)c1ccc(F)cc1 (stereo not given)		6.1	> 30	
CC1Cc2ccccc2C2(CCN(CCC(C(=O)NCc3cc(F)cc(C(F)(F)F)c3)c3ccc(F)cc3)CC2)O1 (stereo not given)	9	1.6	8.01	
CC1Cc2ccccc2C2(CCN(CCC(C(=O)NCc3cc(C(F)(F)F)cc(C(F)(F)F)c3)c3ccc(F)cc3)CC2)O1 (stereo not given)	0	0.462	3.67	
Cc1ccc(-c2ccc3c(c2)C=C(C(=O)Nc2ccc(C[N+](C)(C)C4CCOCC4)cc2)CCC3)cc1			23	0.002
CC1Cc2ccccc2C2(CCN(CCCC(=O)NCc3cc(C(F)(F)F)cc(C(F)(F)F)c3)CC2)O1 (stereo not given)		7.54	7.9	
